# Assay outcomes (PubChem BioAssay)
# In the library only some 4.3% were active in any assay of this set; here they are far more common.
# CAL PDZ FP-1 – human CAL PDZ-peptide interaction inhibition; Q9HD26; inhibition, % at 20 µM; 330,000 tested, 0.02% active; purified CAL PDZ, TMR-peptide fluorescence polarization, 1 h;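 active means highest replicate inhibition of at least 40%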;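 further: plate controls were DMSO neutral control wells for no effect and unlabeled competitor peptide control wells for full effect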
#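 Assay system – tagged CAL PDZ protein CerCALP, purified · Timing – 1 h at RT · Compound – single point, 20 µM · Measured by – fluorescence polarization from S- and P-plane intensities, G-factor corrected · Evaluation – inhibition from polarization loss · Probe or stimulus – TMR reporter peptide T*-PRC34 · Buffer or medium – pH 7.4 phosphate-saline buffer, reducing agent, detergent, IgG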
# Dyrk1A ADPGlo – blocks rat Dyrk1A kinase activity. Q63470. ADP-Glo luminescence, NFATc1 peptide. inhibition, % at 12.5 µM. 310,000 tested, 0.43% active. AID 504441; in the data active means inhibition above about 50%;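 further: plate controls were vehicle with enzyme for no effect and no enzyme for full effect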
# CAL PDZ FP-2 – inhibitors of human CAL PDZ peptide binding; Q9HD26; purified CAL PDZ, TMR-peptide fluorescence polarization, 1 h; inhibition, % at 24.9 µM; 300,000 tested, 0.92% active; AID 602252;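 active means mean inhibition of at least 30% with at least half of replicates also reaching 30%; inconclusive means no clear call, values can overlap the other calls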;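 further: 0% = DMSO neutral control and 100% = excess unlabeled competitor peptide PRC23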
# Rtt109 Vps75 – blocks Candida albicans Rtt109/Vps75 acetyltransferase activity; Q5AAJ8; purified Rtt109/Vps75, ThioGlo CoA-SH fluorescence, 4 h; AID 540336; inhibition, % at 34.9 µM; 330,000 tested, 0.16% active;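 active means inhibition of at least 50% in every replicate; inconclusive means best replicate reaches 50% inhibition but some replicates fall short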
# Target sequence (Q5AAJ8 whole entry, looked up): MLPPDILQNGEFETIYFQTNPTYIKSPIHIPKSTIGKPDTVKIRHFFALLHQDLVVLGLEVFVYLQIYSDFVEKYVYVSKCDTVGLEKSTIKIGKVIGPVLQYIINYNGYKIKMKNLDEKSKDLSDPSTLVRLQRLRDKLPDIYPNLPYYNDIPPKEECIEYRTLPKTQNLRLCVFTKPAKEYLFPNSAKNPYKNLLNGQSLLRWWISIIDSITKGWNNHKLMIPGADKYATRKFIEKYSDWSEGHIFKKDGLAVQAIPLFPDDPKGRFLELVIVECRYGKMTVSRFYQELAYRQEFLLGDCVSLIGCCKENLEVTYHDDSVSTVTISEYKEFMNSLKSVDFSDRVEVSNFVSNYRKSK
# ALR H2O2 inh – human ALR oxidase inhibition via reduced H2O2. inhibition, % (test concentration not listed). AID 485317. P55789. 290,000 tested, 3.8% active. purified ALR, DTT oxidation, H2O2 HRP-luminol luminescence;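 active means mean replicate inhibition above about 79%, with every replicate also reaching it, limit read from the data; inconclusive means only one of the two criteria met; inactive means mean below limit and not every replicate reaching it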
# Target sequence (P55789 whole entry, looked up): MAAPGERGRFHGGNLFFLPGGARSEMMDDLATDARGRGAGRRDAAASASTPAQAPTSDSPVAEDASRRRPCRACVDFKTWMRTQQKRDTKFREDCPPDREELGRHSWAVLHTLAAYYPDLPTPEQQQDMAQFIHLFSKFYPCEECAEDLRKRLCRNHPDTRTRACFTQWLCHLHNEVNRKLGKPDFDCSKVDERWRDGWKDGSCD
# An asterisk follows results filed as active; ? = inconclusive; · = no result given.
SMILES,CAL PDZ FP-1,Dyrk1A ADPGlo,CAL PDZ FP-2,Rtt109 Vps75,ALR H2O2 inh
Cc1ccnc(NC(=O)CCC(=O)c2cc(C)sc2C)c1,-0.2,-0.3,·,2.1,-4.4
CN(Cc1c(F)cccc1Cl)C(=O)C1CC(=O)N(CCc2ccccc2)C1 (stereo not drawn),5.0,-1.9,78.2*,-3.2,3.4
COC(=O)C(C)N1C(=O)S/C(=C\c2ccc(-c3ccc(C(=O)O)cc3C)o2)C1=O (stereo not drawn),-1.9,6.2,-14.2,-2.3,97.9*
COc1cc(/C=C2/C(=O)N(c3cccc(Br)c3)N=C2C)cc(OC)c1O,0.8,7.9,-4.0,-4.1,92.1*
Nc1nc(N2CCN(c3ccc(F)cc3)CC2)n[nH]1,0.0,-0.4,-0.1,-2.3,97.9*
CC(C)Oc1ccc(S(=O)(=O)N2CCOCC2)cc1NC(=O)C1CCCCC1,-0.1,-5.6,3.0,-15.6,·
O=C(CN1C(=O)C2C3C=CC(C3)C2C1=O)OCC(=O)c1ccccc1 (stereo not drawn),-1.8,·,-1.9,·,-4.0
CCNC(=S)N1CCC(c2nc3ccccc3s2)CC1,-3.5,2.7,-2.1,2.2,-23.0
CN1CCN(CCC(=O)N/N=C/c2cc([N+](=O)[O-])ccc2OC(F)F)CC1,-0.5,0.0,3.5,1.8,-3.6
CC[n+]1c(/C=C/c2ccc(OC)c(OC)c2)ccc2ccccc21,-0.1,·,-3.1,3.4,19.6
Cc1c(NC(=O)c2c(N)sc3c2CCCC3)c(=O)n(-c2ccccc2)n1C,-1.9,-1.7,-7.4,6.7,-7.3
C/C(=N\Nc1nc(C)cc(C)n1)c1ccc(N2CCOCC2)cc1,-0.3,-2.2,3.5,-1.2,99.2*
O=C(O)COc1ccccc1-c1nc(-c2ccccc2)c(-c2ccccc2)[nH]1,-0.3,10.2,·,2.6,97.7*
CN(C)c1ccc(/C=N/NC(=O)C(=O)N2CCCCCC2)cc1,-1.1,1.5,1.5,-6.6,98.9*
COc1cc(/C=C2/C(=O)NN(c3ccc(Cl)cc3)C2=O)cc(Br)c1O,0.4,18.6,·,-9.2,98.0*
O=C(COc1ccccc1[N+](=O)[O-])NCC1COc2ccccc2O1 (stereo not drawn),-0.3,·,30.1*,-1.3,-21.0
CCCCOc1ccccc1N1CCN(CCCN2C(=O)C3CCCN3C2=O)CC1 (stereo not drawn),·,10.9,32.5*,3.9,58.2
CCOc1ccc(N(C(=O)CNC(=O)c2cccs2)C(C(=O)NCC2CCCO2)c2ccc(OC)c(OC)c2)cc1 (stereo not drawn),·,-0.3,-6.0,8.9,-3.2
CN(C)S(=O)(=O)c1cccc(NC(=O)CSc2ncnc3ccccc23)c1,-2.0,-2.4,-1.7,-6.6,99.0*
CN(C)CCCN(C(=O)CCOc1ccccc1)c1nc2c(F)cccc2s1,-2.3,-3.6,-3.8,98.4*,·
S=c1[nH]nc(-c2ccc3ccccc3n2)o1,-1.1,33.7,-3.6,4.4,91.0*
Cc1cc(NC(=O)COC(=O)C2=NN(c3ccccc3)C(=O)CC2)c([N+](=O)[O-])cc1C,-0.1,2.2,·,1.8,20.5
CC(C)OCCCN1CN(S(=O)(=O)c2cccs2)c2nc3ccccc3nc21,·,·,·,·,0.7
Cn1c(-c2ccco2)n[nH]c1=S,0.3,1.0,4.0,-2.3,16.9
CCOC(=O)c1ccc(NC(=O)CSc2nnc(CNC(=O)c3c(F)cccc3Cl)o2)cc1,-0.2,-1.6,-1.9,7.3,99.4*
SMILES,CAL PDZ FP-1,Dyrk1A ADPGlo,CAL PDZ FP-2,Rtt109 Vps75,ALR H2O2 inh
COc1cccc(-c2nc(CS(=O)(=O)CC(=O)NCCCN3CCOCC3)c(C)o2)c1,-0.2,-0.7,-5.3,12.1,98.6*
CC1(C)CC(=O)C(C=Nc2ccc(O)cc2)=C(O)C1,-2.3,-6.0,-1.3,1.0,99.1*
C/C(=N\Nc1cccc(C(=O)O)c1)c1ccc(Cl)s1,-0.3,-0.4,·,-3.5,98.3*
COc1cccc(CNC(=O)Cn2cccc2C(=O)c2ccccc2C)c1,-0.7,0.0,-4.1,-1.9,0.0
CCN(c1ccc(OCC(=O)OCC(=O)Nc2ccc(F)c(F)c2F)cc1)S(=O)(=O)c1ccccc1,0.0,3.5,-1.9,8.4,-31.7
O=C(NCc1ccccc1)c1nc[nH]c1C(=O)N1CCN(c2ccccc2)CC1,0.6,·,-1.1,-6.6,97.7*
CC(Sc1ccc(Cl)cc1)C(=O)N(C)CC(=O)Nc1ccc(N2CCOCC2)cc1 (stereo not drawn),-2.1,10.1,-1.8,6.2,92.2*
Cc1ccc(C(=O)NCC(=O)OCC(=O)NC(C)C2CC3CCC2C3)cc1 (stereo not drawn),-3.4,13.9,-3.0,51.0*,·
COc1ccc(CNC(=O)C/C(C)=N/NC(=O)COc2cccc(C)c2)cc1,-0.7,-4.5,-0.9,-5.4,-1.2
Cc1ccc(NC(=O)c2ccccc2)s1,0.0,5.0,·,-4.1,95.5*
Cc1ccc(NS(=O)(=O)c2cccc(C(=O)NNC(=O)c3cccn3C)c2)c(C)c1,0.1,-2.3,-4.3,10.2,1.5
CNC(=O)NC(=O)COC(=O)/C=C/c1cccc(Br)c1,-3.9,-2.9,-2.1,1.4,2.0
CCNC(=S)NNC(=O)c1cc(-c2cccnc2)nc2ccccc12,-0.1,·,4.0,-3.2,88.0*
COc1ccc(N2CCN(c3ncccn3)CC2)cc1,-0.3,1.1,-2.9,-4.1,99.5*
CCN(C(=O)COC(=O)C1CCN(S(=O)(=O)c2cccs2)CC1)c1ccccc1,0.1,-4.0,-2.6,3.3,-18.7
COc1cccc(-c2n[nH]c(=S)n2Cc2ccco2)c1,-0.2,-0.1,2.8,-17.1,-3.9
O=C(O)CN1C(=O)/C(=C\c2cccc(OCc3ccc(Cl)cc3)c2)SC1=S,-0.7,2.4,-0.5,46.8,97.4*
O=C(CSC1CC(=O)N(CCc2ccccc2)C1=O)Nc1cccc(Cl)c1 (stereo not drawn),-1.9,-2.4,2.8,16.8,98.9*
COc1cccc(C(=O)Nc2cc(Cl)c(O)c(Cl)c2)c1,0.7,-2.0,5.6,9.8,89.2*
CCCCn1c(N)c(N(CCC(C)C)C(=O)CSc2nncn2-c2ccccc2)c(=O)[nH]c1=O,-0.5,·,47.6*,5.5,·
COc1cc(C2CC(=O)c3c(O)cc(O)cc3O2)ccc1O (stereo not drawn),-0.1,20.8,-2.6,-6.1,?
CCOC(=O)Cc1c(C)nc2cc(C)nn2c1C,-1.5,-4.7,-1.8,4.2,-30.7
O=C(NCCCN1CCOCC1)c1ccccc1N1C(=O)[C@@H]2Cc3c([nH]c4ccccc34)C(c3ccc(F)cc3)N2C1=O (stereo partly drawn),0.3,-3.1,0.3,14.7,22.2
O=C(C1CC1)N1CCN=C1SCc1cccc(C(F)(F)F)c1,-2.0,0.3,-0.2,-12.3,?
CCCC(=O)C1=C(N2CCCCC2)CC(C)(C)C(C(=O)OC)C1=O (stereo not drawn),0.8,·,-0.4,2.4,-5.1
Cc1ccc(Nc2nc(/N=C/NO)n[nH]2)cc1C,-2.9,-9.2,-3.8,-1.9,60.8
COc1ccc(Nc2ncc(C(=O)N3CCC(C(N)=O)CC3)c3ccccc23)cc1,-1.3,5.4,71.5*,-8.1,2.0
COc1ccc(C=Nc2ccc3[nH]ncc3c2)c(O)c1,-2.3,12.0,3.3,18.6,90.0*
Oc1ccc(Br)cc1/C=N/n1c(C2CCCCC2)n[nH]c1=S,-1.9,8.9,-4.1,5.1,15.1
